# “Also recorded” adds a separate entry of the source. Read-outs that look alike come from different tables or passages of the source. Marks after values point to notes of the source that are not given here.
# Tests used:
# [1] = test system: organic anion transporting polypeptide 1B1; conditions: peficitinib with rosuvastatin; cited from earlier work
# [2] = cited from earlier work
# Safety assessment = type: in vivo, human (Japanese subjects); conditions: for tolerability: non-RA subjects with normal, mild or moderate hepatic impairment, single oral dose
# In short: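 The safety set was every subject dosed with one 150 mg tablet after an overnight fast, assessed throughout the study. TEAEs were events that started or worsened after dosing, coded with Japanese MedDRA J16.0. Assessments also covered vital signs, ECG, hematology, biochemistry, urinalysis and liver tests: ALP, ALT, γ-GTP, total bilirubin and AST.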
# P-glycoprotein = conditions: verapamil (P-glycoprotein inhibitor); cited from earlier work
# rheumatoid arthritis = conditions: daily doses of 100 mg and 150 mg; cited from earlier work
# [3] = type: in vivo, human (Japanese subjects); conditions: for CL/F: single oral 150 mg, mean (SD)
# In short: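 Open-label parallel-group study with planned 8 per group: normal, Child-Pugh A (5–6 points) or B (7–9 points). Subjects took one 150 mg tablet with 150 mL water after an overnight fast. Blood was drawn predose, at 15 min, every 30 min to 2 h, then at 3–72 h. Plasma parent was measured by validated LC-MS/MS (LLOQ 0.25 ng/mL, linear 0.25–500 ng/mL). GMR and 90% CI came from a mixed model with hepatic group as a fixed effect.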
compound,measurement,setting,value
"CC(C)c1nc(N(C)S(C)(=O)=O)nc(-c2ccc(F)cc2)c1/C=C/[C@@H](O)C[C@@H](O)CC(=O)O [rosuvastatin, reference compound]",changes in the PK profile during coadministration,[1],did not demonstrate any clinically significant changes
NC(=O)c1cnc2[nH]ccc2c1N[C@@H]1[C@@H]2CC3C[C@H]1C[C@@](O)(C3)C2 [Peficitinib],changes in the PK profile during coadministration,[1],did not demonstrate any clinically significant changes
same,dose proportionality,[2]; multiple doses from 30 mg twice daily to 100 mg twice daily,Dose proportionality was shown
same,plasma levels reached steady state,"[2]; multiple dosing, healthy subjects",≤ 3 days
same,dose proportionality,[2]; single dose from 3 to 300 mg,Dose proportionality was shown
same,"changes from baseline in vital signs, ECG, or clinical laboratory parameters",Safety assessment; all subjects,no clinically significant changes; also recorded: no clinically meaningful changes
same,deaths,Safety assessment; all subjects,no deaths
same,serious TEAEs,Safety assessment; all subjects,no serious TEAEs
same,withdrawal from the study due to a TEAE,Safety assessment; all subjects,no TEAEs leading to withdrawal; also recorded: no subjects withdrew
same,number of TEAEs considered related to peficitinib,Safety assessment; all subjects (N = 24),Four
same,Back pain,Safety assessment; mild impairment (n = 8),0 n (%)
same,Blood urine present,Safety assessment; mild impairment (n = 8),1 (12.5) n (%)
same,Diarrhea,Safety assessment; mild impairment (n = 8),1 (12.5) n (%)
same,Hypotension,Safety assessment; mild impairment (n = 8),0 n (%)
same,Nausea,Safety assessment; mild impairment (n = 8),0 n (%)
same,"TEAEs, Overall",Safety assessment; mild impairment (n = 8),1 (12.5) ^b n (%)
same,Back pain,Safety assessment; moderate impairment (n = 8),0 n (%)
same,Blood urine present,Safety assessment; moderate impairment (n = 8),0 n (%)
same,Diarrhea,Safety assessment; moderate impairment (n = 8),0 n (%)
same,Hypotension,Safety assessment; moderate impairment (n = 8),1 (12.5) n (%)
same,Nausea,Safety assessment; moderate impairment (n = 8),0 n (%)
same,"TEAEs, Overall",Safety assessment; moderate impairment (n = 8),1 (12.5) n (%)
same,tolerability,Safety assessment,well tolerated
same,tolerability,Safety assessment; listed as peficitinib,generally well tolerated
same,Back pain,Safety assessment; normal function (n = 8),1 (12.5) n (%)
same,Blood urine present,Safety assessment; normal function (n = 8),0 n (%)
same,Diarrhea,Safety assessment; normal function (n = 8),0 n (%)
same,Hypotension,Safety assessment; normal function (n = 8),0 n (%)
same,Nausea,Safety assessment; normal function (n = 8),1 (12.5) n (%)
same,"TEAEs, Overall","Safety assessment; normal function (n = 8), single oral 150 mg",1 (12.5) ^a n (%)
same,Back pain,Safety assessment; total (N = 24),1 (4.2) n (%)
same,Blood urine present,Safety assessment; total (N = 24),1 (4.2) n (%)
same,Diarrhea,Safety assessment; total (N = 24),1 (4.2) n (%)
same,Hypotension,Safety assessment; total (N = 24),1 (4.2) n (%)
same,Nausea,Safety assessment; total (N = 24),1 (4.2) n (%)
same,exposure in combination with verapamil,P-glycoprotein,increased exposure
same,efficacy and tolerability in RA patients,rheumatoid arthritis,effective and well tolerated
same,"GMR Impaired/Normal (90% CI), Cmax",[3]; mild hepatic impairment vs normal hepatic function,"1.04 (0.71, 1.53) %"
same,"GMR Impaired/Normal (90% CI), Cmax","[3]; mild hepatic impairment vs normal hepatic function, listed as peficitinib","1.04 (90% CI: 0.71, 1.53)"
same,increase in geometric mean Cmax,[3]; moderate hepatic impairment versus normal hepatic function,82%
same,"GMR Impaired/Normal (90% CI), Cmax",[3]; moderate hepatic impairment vs normal hepatic function,"1.82 (1.24, 2.69) %"
same,"GMR Impaired/Normal (90% CI), Cmax","[3]; moderate hepatic impairment vs normal hepatic function, listed as peficitinib","1.82 (90% CI: 1.24, 2.69)"
same,exposure,"[3]; moderately impaired vs normal hepatic function, in words",higher exposure
same,CL/F,[3]; mild hepatic impairment,121.3 (54.89) L/h
same,CL/F,[3]; moderate hepatic impairment,74.51 (32.28) L/h
same,CL/F,[3]; normal hepatic function,134.9 (25.77) L/h
